The test system of data set [1] is Root. In words: Drug metabolism in Geranium molle root assessed as transformation to dihydrobiochanin A at 400 uM after 14 days measured per gm of dry weight by LC-MS analysis. Type of data set: ADME. The following applies: 336 h. A digest of the protocol: (§1)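 Pregerminated seeds, 14 per container, transplanted onto 0.5% agar medium containing biochanin A. Grown at 24 ± 1 °C under a 16 h light/8 h dark photoperiod and harvested 14 days after transplanting. Roots and shoots collected separately, blotted, washed twice, then freeze-dried. Tissue extracted by ASE at 40 °C and analysed by LC-ESI-MS against commercial standards. Two replicates per treatment.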

Data set [2] deals with Shoot. In words: Drug uptake in Silene noctiflora shoot at 20 uM after 14 days measured per gm of dry weight by LC-MS analysis. Type of data set: ADME. The following applies: 336 h. The procedure, abridged: (§2)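 Pregerminated seeds (14 per container) were grown on 20 mL 0.5% agar medium containing biochanin A, at 24 ± 1 °C with a 16 h light/8 h dark cycle. There were two replicates per treatment: 14 containers for S. noctiflora, 9 for G. molle and E. crus-galli. At 14 days, roots and shoots were harvested separately, washed, blotted and freeze-dried. Extraction was ASE at 40 °C, 1600 psi, 3 cycles. Analysis was LC-ESI-MS SIM against standards.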

In data set [3] the test system is Shoot. Nature of the data set: Drug metabolism in Silene noctiflora shoot assessed as transformation to p-coumaric acid at 400 uM after 14 days measured per gm of dry weight by LC-MS analysis. It counts as ADME. The following applies: 336 h. A digest of the protocol:
as §1

Data set [4] has as its system Shoot. Nature of the data set: Drug uptake in Echinochloa crus-galli (barnyard grass) shoot at 20 uM after 14 days measured per gm of dry weight by LC-MS analysis. Type of data set: ADME. The conditions noted are these: 336 h. A digest of the protocol:
as §2

Data set [5] concerns Root. Nature of the data set: Drug uptake in Silene noctiflora root at 400 uM after 14 days measured per gm of dry weight by LC-MS analysis. It counts as ADME. The following applies: 336 h. The procedure, abridged: as §2
Data set [6] relates to Root. In words: Drug metabolism in Echinochloa crus-galli (barnyard grass) root assessed as transformation to sissotrin at 20 uM after 14 days measured per gm of dry weight by LC-MS analysis. It counts as ADME. The conditions noted are these: 336 h. The procedure, abridged: as §1
The test system of data set [7] is Amaranthus caudatus. Nature of the data set: Phytotoxicity against Amaranthus caudatus assessed as root growth inhibition at 100 to 400 uM after 2 weeks by agar medium bioassay. Type of data set: functional, organism-based. The procedure, abridged:
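Agar bioassay with eight biochanin A doses (0–400 µM). Seeds were pregerminated 48 h at room temperature, then 10 seedlings were placed per Petri dish and grown 2 weeks at 24 ± 1 °C under a 16 h light/8 h dark cycle. […]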

In data set [8] the test system is Root. Nature of the data set: Drug metabolism in Echinochloa crus-galli (barnyard grass) root assessed as transformation to genistein at 400 uM after 14 days measured per gm of dry weight by LC-MS analysis. Type of data set: ADME. The conditions noted are these: 336 h. A digest of the protocol: as §1

Each structure is given as a SMILES string. Active and inactive are the calls of the source. No cut-off for these calls is given here.

In the case of `COc1ccc(-c2coc3cc(O)cc(O)c3c2=O)cc1` [BIOCHANIN], the Drug metabolism is 0.31 µmol in data set [1], 0.01 µmol in data set [3], 0.48 µmol in data set [6] and 0.12 µmol in data set [8]. The results for the Drug uptake in data set [2], in data set [4] and in data set [5] were 0.76 µmol, 0.05 µmol and 4.54 µmol, respectively. Also, the outcome in data set [7] was inactive.

These data come from ChEMBL document CHEMBL3046081, “Phytotoxic effect, uptake, and transformation of biochanin A in selected weed species” (J Agric Food Chem, 2012).
